Data: ChEMBL document CHEMBL3580617, “Discovery of Benzimidazole CYP11B2 Inhibitors with in Vivo Activity in Rhesus Monkeys” (ACS Med Chem Lett, 2015)
Activity calls are given as the source filed them. The calls are words filed in the database; no cut-off is given here.

Legend:
[1] = test system: Rhesus monkey; assay: Reduction in aldosterone levels in low sodium diet fed rhesus monkey at 0.01 to 0.3 mg/kg, iv followed by 0.3 mg/kg ACTH dosing and measured 30 mins to 180 mins post ACTH administration by UPLC coupled with tandem mass spectrometry; type: functional, organism-based; conditions: Macaca mulatta; 0.001 to 0.3 mg/kg; in the assay text read “0.001 to 0.3 mg/kg” for “0.01 to 0.3 mg/kg”
In short: (§1)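 Anesthetized rhesus monkeys were given i.v. doses from 0.001 to 0.3 mg/kg. Plasma aldosterone and 11-deoxycortisol were quantified by LC-MS at time points up to 180 min postdose, and AUCs were determined for each. Plasma drug was measured at 90 min postdose. Free (unbound) concentrations were calculated from the measured fraction unbound in rhesus plasma.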

[2] = test system: Rhesus monkey; assay: […] in 11-deoxycortisol levels in low sodium diet fed rhesus monkey at free plasma concentration up to 27 nM dosed at 0.01 to 0.3 mg/kg, iv followed by 0.3 mg/kg ACTH dosing and measured 90 mins post ACTH administration by UPLC coupled with tandem mass spectrometry; type: functional, organism-based; conditions: Macaca mulatta; in short: as §1
[3] = target: T1, Cytochrome P450 11B2, mitochondrial (Rattus norvegicus, UniProt P30099); assay: Inhibition of rat CYP11B2 expressed in V79 cells incubated for 1 hr before 11-deoxycorticosterone substrate addition by HTRF-based assay; type: cell-based; conditions: v79, 1 h
T1 sequence (P30099 whole entry): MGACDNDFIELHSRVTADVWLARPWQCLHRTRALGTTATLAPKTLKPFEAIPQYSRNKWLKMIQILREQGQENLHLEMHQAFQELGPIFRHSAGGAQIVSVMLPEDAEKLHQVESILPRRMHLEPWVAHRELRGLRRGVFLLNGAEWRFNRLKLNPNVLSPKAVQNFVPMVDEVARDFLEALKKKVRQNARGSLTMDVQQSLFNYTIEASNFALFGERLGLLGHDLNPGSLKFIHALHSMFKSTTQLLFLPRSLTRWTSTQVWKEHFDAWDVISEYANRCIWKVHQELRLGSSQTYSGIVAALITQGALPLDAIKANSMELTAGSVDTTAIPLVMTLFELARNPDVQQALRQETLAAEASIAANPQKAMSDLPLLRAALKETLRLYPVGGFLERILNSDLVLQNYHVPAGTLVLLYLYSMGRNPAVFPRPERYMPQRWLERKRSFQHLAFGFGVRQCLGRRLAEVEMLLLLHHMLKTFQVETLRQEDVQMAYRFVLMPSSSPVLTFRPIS

[4] = test system: Rhesus monkey; assay: Reduction in aldosterone levels in low sodium diet fed rhesus monkey at 0.01 mg/kg, iv followed by 0.3 mg/kg ACTH dosing and measured 30 mins to 180 mins post ACTH administration by UPLC coupled with tandem mass spectrometry; type: functional, Macaca mulatta; in short: as §1
[5] = test system: Rhesus monkey; assay: Reduction in aldosterone levels in low sodium diet fed rhesus monkey assessed as free plasma concentration causing reduction in aldosterone at 0.01 mg/kg, iv followed by 0.3 mg/kg ACTH dosing and measured 90 mins post ACTH administration by UPLC coupled with tandem mass spectrometry; type: functional, Macaca mulatta; in short: as §1
[6] = test system: Rhesus monkey; assay: Increase in 11-deoxycortisol levels in low sodium diet fed rhesus monkey up to 0.3 mg/kg, iv followed by 0.3 mg/kg ACTH dosing and measured 30 mins to 180 mins post ACTH administration by UPLC coupled with tandem mass spectrometry; type: functional, organism-based; conditions: Macaca mulatta; in short: as §1
[7] = target: T2, Cytochrome P450 11B1, mitochondrial (Homo sapiens, UniProt P15538); assay: Inhibition of human CYP11B1 expressed in V79 cells incubated for 1 hr before 11-deoxycortisol substrate addition by HTRF-based assay; type: cell-based
T2 sequence (P15538 whole entry): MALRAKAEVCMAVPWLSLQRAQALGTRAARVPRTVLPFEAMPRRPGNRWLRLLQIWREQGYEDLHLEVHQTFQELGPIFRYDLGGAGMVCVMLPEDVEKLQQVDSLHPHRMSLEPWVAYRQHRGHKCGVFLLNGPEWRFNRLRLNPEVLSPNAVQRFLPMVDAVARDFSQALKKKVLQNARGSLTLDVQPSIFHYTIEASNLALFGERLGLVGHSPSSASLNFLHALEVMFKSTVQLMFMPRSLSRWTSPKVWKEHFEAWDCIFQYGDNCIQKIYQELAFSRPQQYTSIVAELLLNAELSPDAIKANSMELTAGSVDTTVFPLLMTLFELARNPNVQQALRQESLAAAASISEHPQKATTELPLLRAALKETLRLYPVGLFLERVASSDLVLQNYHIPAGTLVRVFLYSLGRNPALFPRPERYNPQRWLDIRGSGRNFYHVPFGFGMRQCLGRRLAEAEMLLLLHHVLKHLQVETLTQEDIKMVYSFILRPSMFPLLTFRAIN
In short: (§2)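 Human CYP11B2 and CYP11B1 inhibition was tested in cell-based assays. Selectivity was taken as the hCYP11B1 IC50 divided by the hCYP11B2 IC50.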

[8] = species: Homo sapiens; assay: Selectivity index, ratio of IC50 for human CYP11B1 to IC50 for human CYP11B2; in short: as §2
[9] = species: Homo sapiens; assay: Selectivity index, ratio of IC50 for CYP19 (unknown origin) to IC50 for human CYP11B2
[10] = target: T3, Alpha-2B adrenergic receptor (Homo sapiens, UniProt P18089); assay: Inhibition of adrenergic alpha-2B receptor (unknown origin)
T3 sequence (P18089 whole entry): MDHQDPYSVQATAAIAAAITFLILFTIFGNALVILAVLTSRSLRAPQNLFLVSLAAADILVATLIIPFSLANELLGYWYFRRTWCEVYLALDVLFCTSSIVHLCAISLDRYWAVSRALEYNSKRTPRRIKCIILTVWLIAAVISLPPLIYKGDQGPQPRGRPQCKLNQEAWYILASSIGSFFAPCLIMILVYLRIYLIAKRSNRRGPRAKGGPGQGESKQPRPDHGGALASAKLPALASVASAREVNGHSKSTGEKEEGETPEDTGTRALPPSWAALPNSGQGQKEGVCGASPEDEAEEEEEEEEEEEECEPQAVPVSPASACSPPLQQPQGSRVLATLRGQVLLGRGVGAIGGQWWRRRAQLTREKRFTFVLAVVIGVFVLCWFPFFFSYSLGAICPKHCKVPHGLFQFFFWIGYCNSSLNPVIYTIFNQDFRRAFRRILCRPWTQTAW
In short: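 Binding activity was profiled across a panel of 114 receptors, enzymes and ion channels, with an IC50 determined against any target that was hit.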

`CC(C)(O)c1cncc(-c2nc3ccc(F)cc3n2C2CC2)c1` [MSD-CYP11B2] was tested, and the inhibition [1] was “Dose-dependent effect”, the inhibition [2] was “inactive” and the “inhibition (INH)” value [3] was “Not Active”. For the same compound, the “inhibition (INH)” value [4] was 62%, the “Cp(f)” value [5] was 12 nM and the Activity [6] was “inactive”.

`Fc1cncc(-c2nc3cc(F)c(F)cc3n2C2CC2)c1` was tested, and the “inhibition (INH)” value [3] was “Not Active”, the IC50 [7] was 435 nM and the Ratio IC50 [8] was 93. The Ratio IC50 [9] was 500 and the IC50 [10] was 2490 nM.
